Measurements from publication PMC2193001 (The Journal of Experimental Medicine, 1999).
Read-outs that look alike come from different tables or passages of the source.

B1: OVA: chicken egg OVA control protein (protein, UniProt P01012 2-386, looked up)
Ovalbumin: GSIGAASMEFCFDVFKELKVHHANENIFYCPIAIMSALAMVYLGAKDSTRTQINKVVRFDKLPGFGDSIEAQCGTSVNVHSSLRDILNQITKPNDVYSFSLASRLYAEERYPILPEYLQCVKELYRGGLEPINFQTAADQARELINSWVESQTNGIIRNVLQPSSVDSQTAMVLVNAIVFKGLWEKAFKDEDTQAMPFRVTEQESKPVQMMYQIGLFRVASMASEKMKILELPFASGTMSMLVLLPDEVSGLEQLESIINFEKLTEWTSSNVMEERKIKVYLPRMKMEEKYNLTSVLMAMGITDVFSSSANLSGISSAESLKISQAVHAAHAEINEAGREVVGSAEAGVDAASVSEEFRADHPFLFCIKHIATNAVLFFGRCVSP

Legend:
L. major LV39 [1] = test system: L. major LV39; design: species or system Leishmania major; details: in vivo
[2] = test system: ABLE T cells (LACK-specific TCR-transgenic); test: T cell antagonism assay; assay type: cell-based, mouse; details: for Inhibitory (antagonist) activity, overall: 0.1–100 μM, proliferation, IL-4 and IFN-γ
Summary of the method: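 T cells: CD4+ cells enriched from BALB/c ABLE TCR-Cα0 spleen and lymph node by antibody/complement depletion (80% Vβ4+). APC: BALB/c TCR-Cα0 spleen cells, prepulsed 2 h at 37°C with 0.2 μM wild-type LACK peptide, washed, irradiated, then 2 h at 37°C with test peptide up to 100 μM (OVA323–336 control). 1.6 × 10^5 T cells/well were added. Cytokines were read by ELISA at 48 h; [3H]thymidine uptake over 48–66 h. Values are % inhibition versus prepulsed APC without added peptide.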

[3] = test system: ABLE T cells (LACK-specific TCR-transgenic); test: Stimulation of ABLE T cells in vitro by peptides; assay type: cell-based, mouse
Summary of the method: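 Single-cell suspensions (red cells lysed) from spleen and lymph node of BALB/c ABLE TCR-Cα0 mice supplied both T cells and APC. They were plated at 10^6 cells/well in duplicate in RPMI 1640 with 10% heat-inactivated FCS, glutamine, pyruvate and β2-ME, with test peptides over a concentration range. At 48 h, supernatants went to sandwich ELISA against recombinant standards. Wells were then pulsed with 1 μCi [3H]thymidine and harvested 18 h later.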

L. major LV39 [4] = test system: L. major LV39; design: species or system Leishmania major; details: in vivo; remark: listed apart in the source
[5] = test system: popliteal lymph node CD4+ T cells; details: mouse, in vivo
[6] = test system: Vβ4+ T cells of ABLE TCR-Cα^0 mice; details: mouse, in vivo
[7] = APC prepulsed with LACK peptide, 48 h ELISA

| Molecule | Protection (L. major LV39 [1]) | Inhibitory (antagonist) activity, overall [2] | Inhibition of IFN-γ production [2, 7] | Inhibition of IL-4 production [2, 7] | IL-4 production by ABLE T cells ([3]; 48 h supernatants, ELISA, detection limit 50 pg/ml) | IFN-γ production by ABLE T cells ([3]; 48 h supernatants, ELISA, detection limit 1 ng/ml) | Concentration without proliferation of ABLE T cells (highest tested) ([3]; no proliferation even at concentrations up to 4 μM, [3H]thymidine) [µM] | Protection (L. major LV39 [4]) | Proliferation induced by LACK epitopes [5] | Total number of transgenic T cells in draining lymph nodes [6] |
| --- | --- | --- | --- | --- | --- | --- | --- | --- | --- | --- |
| ICFSPSLENPIVVSGSWD [LACK-N164] | Subgroups of resistant and susceptible mice occurred | preferentially inhibited IL-4 production by ABLE T cells | inhibited consistently less | inhibited comparably to the LACK-K164 peptide | neither cytokine was detected | neither cytokine was detected | > 4 |  |  |  |
| ISQAVHAAHAEINE [OVA323–336, reference compound] |  | no inhibitory activity |  |  |  |  |  |  |  |  |
| B1 |  |  |  |  |  |  |  | in contrast to the LACK deletion mutant or OVA controls | No proliferation was induced | 2.9 × 10^5 |
